SMILES strings stand for the structures.

The nature of this series: Toxicity liver stage against HepG2, at 10uM. The format is cell-based. More on the design: test concentration 10 uM, cell line HepG2-A16-CD81EGFP. The following applies: human, HepG2-A16-CD81EGFP cells; read-out: INHIBITION
The method in brief:
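Uninfected HepG2-A16-CD81EGFP cells, 3 × 10^3 per well, 1536-well, plated on prespotted compound at 10 μM final, parasite-free screening media added to match infected plates; puromycin 10 μM positive, DMSO 0.5% negative; run in parallel with 48 h PbLuc assay at 37 °C, 5% CO2; viability by CellTiter-Glo luminescence, normalized to controls.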
For the compound `CC1CCN(C[C@H]2CN3CC[C@H]2C[C@@H]3CNC(=O)Nc2ccsc2)CC1`, the cytotoxicity at 10 µM was found to be 2.95%.
For `CC(C)C1SCC(=O)Nc2c1cnn2-c1ccc(Cl)cc1` (stereo unspecified), the cytotoxicity at 10 µM worked out at 47%.
Next, `Cn1nc(N2CCCC(C(=O)Nc3nc4ccccc4s3)C2)ccc1=O` (stereo unspecified): 27.6%; `CC(C)Nc1nc2c(c(NC3CC3)n1)CN(C(=O)c1ccsc1)CC2`: -27.2%; `Cc1cnc(NC2CCc3c(ccc(=O)n3CC3CC3)C2)nc1` (stereo unspecified): -137%.
The same measure for `Cn1nc(CN2CCCCC2)c2c1CN(C(=O)Nc1cccc(F)c1)C2`: 5.68%; for `CCS(=O)(=O)N1CCc2ncnc(OC)c2CC1`: 6.93%.
As for `CC(C)c1ccc(NC(=O)Cn2cc(I)cn2)cc1`, the cytotoxicity at 10 µM was determined as 2.77%.
Take `Cc1[nH]/c(=N\C(=O)c2csc(NC3CC3)n2)sc1C`: the cytotoxicity at 10 µM came out at 37.4%.
For the compound `CC(Cn1cc(Br)cn1)C(=O)Nc1ccc(Br)cn1` (stereo unspecified), the cytotoxicity at 10 µM was 73.3%.
Consider `Cc1ccc(NC(C)(C)c2nnnn2-c2ccc(Cl)cc2)c(C)c1`, for which the cytotoxicity at 10 µM worked out at 55.4%.
Consider `CCc1noc(C2CCCCN2C(=O)c2cc(C)oc2C)n1` (stereo unspecified), for which the cytotoxicity at 10 µM came out at 8.57%.
The same measure for `Cc1ccnn1CCCNC(=O)C1CCN(S(C)(=O)=O)CC1`: 3.63%; for `CCN(CC)C(=O)CN1CCC2(C=Cc3cc(Cl)c(C)cc3O2)CC1`: -3.02%.
Consider `Cc1cc(Cc2cccc(C(F)(F)F)c2)cc(C2CCCNC2)n1` (stereo unspecified), for which the cytotoxicity at 10 µM is -2.34%.
`CCCN(C(=O)c1cccnc1)c1nc2c(s1)CCc1c-2cnn1C`: the cytotoxicity at 10 µM is 5.05%.
Next, `CNc1cccc(C2CCCN(C(=O)Cc3ccccc3)C2)n1` (stereo unspecified): -6.5%.
In the case of `CCc1ccc(C(=O)N2CC[C@H](Oc3cccnc3C)[C@@H](O)CC2)cc1`, the cytotoxicity at 10 µM was determined as 8.24%.
The same measure for `Cc1ccc(Nc2nccc(C3CCCN(CC(=O)N(C)C)C3)n2)nc1` (stereo unspecified): -2.09%; for `CC(C)c1nc2n(n1)CC(Nc1ncnc3ccccc13)CC2` (stereo unspecified): -0.95%.
Next, `CC(C)(C)CN(CCC#N)C(=O)c1cccc(CC#N)c1`: 7.05%; `CC(c1nc(-c2ccccc2)no1)N1CCc2c(ncn2C2CC2)C1` (stereo unspecified): 7.12%.
As for `CN(CCc1ccncc1)CCc1nccs1`, the cytotoxicity at 10 µM turned out to be 1.8%.
The same measure for `COCC1CCN(c2ccnc3ccsc23)C1` (stereo unspecified): 6.24%.
For `CC(C)(C)n1ncc(NCC(O)c2ccccc2)c(Cl)c1=O` (stereo unspecified), the cytotoxicity at 10 µM was 46.6%.
In the case of `CC(C)(C)n1ncc(NCC(O)c2ccccc2C(F)(F)F)c(Cl)c1=O` (stereo unspecified), the cytotoxicity at 10 µM was 53.6%.
The same measure for `NC(=O)c1ccc(N2CCN(Cc3ccc(F)cc3Cl)CC2)nn1`: 62.6%; for `CC(C)Cn1ncc(C(=O)NS(=O)(=O)c2ccccc2)c1C1CC1`: 2.35%.
Next, `CSCc1cc(F)ccc1CNC(=O)N1CCCC(CO)C1` (stereo unspecified): 10.3%; `COc1cc(C)sc1C(=O)NCCC(=O)N(C)c1ccccc1`: -1.41%.
The same measure for `Cc1ccc(S(=O)(=O)N2CCN(CCCn3ccnc3)CC2)cc1`: -13.5%; for `CC(C)(C)SCC(=O)NCCc1csc(N2CCCC2)n1`: 8.74%; for `Cn1cc(-c2csc(N3CCCCCC3)n2)cn1`: 4.22%.
In the case of `NC(=O)c1ccc(N2CCCCC2)c(NC(=O)c2cc(Br)ccc2Cl)c1`, the cytotoxicity at 10 µM came out at 59.6%.
Consider `CC(C)(C)c1nc(CNC2CCCN(c3cccnn3)C2)no1` (stereo unspecified), for which the cytotoxicity at 10 µM is 4.93%.
Next, `CC(C)c1ccc(C(CN)N2CCc3sccc3C2)cc1` (stereo unspecified): 1.66%; `Cc1nc(C)c(C)c(N2CCC(NCCOc3ccccc3)CC2)n1`: -1.45%; `COCCN(C)c1ccc(NCc2ccsc2)nc1`: -5.2%.
For the compound `O=C(C[S+]([O-])Cc1ccc(F)cc1)N1CCc2sccc2C1` (stereo unspecified), the cytotoxicity at 10 µM is -3.86%.
In the case of `COc1cc(CNc2nncs2)cc(OC)c1OC`, the cytotoxicity at 10 µM came to 18.7%.
The same measure for `CN(C)S(=O)(=O)c1ccc(CNc2ccc(Cl)cn2)cc1`: 7.25%.
For `CCCN(CCc1ccccn1)C(=O)Cn1cc(C)cn1`, the cytotoxicity at 10 µM is -9.22%.
Regarding `COc1ccccc1C1(CNc2snc(Cl)c2C#N)CCCC1`, the cytotoxicity at 10 µM worked out at 31.6%.
The same measure for `NC(=O)c1nc2c(s1)CCN(C(=O)Nc1cccc(Cl)c1)CC2`: 6.64%; for `CCOCC1CN(C(=O)c2ccco2)Cc2cnn(CC)c21` (stereo unspecified): -69%.
The same measure for `CC(C)CC(=O)N1CC(=O)c2sc(Nc3ccc(C#N)cc3)nc2C1`: -0.279%.
For the compound `CNc1cc(C)nc(NC2CCCN(C3Cc4ccccc4C3)C2)n1` (stereo unspecified), the cytotoxicity at 10 µM stood at 0.403%.
The same measure for `O=C1N(Cc2ccc(F)c(F)c2)CCCC12CCN(C1CCCCC1)C2` (stereo unspecified): -0.268%; for `c1ccc(OCc2noc(CN3CCC(N4CCSCC4)CC3)n2)cc1`: -6.95%; for `NC1CCCCN(Cc2cc(-c3ccccc3OC(F)(F)F)no2)C1` (stereo unspecified): -4.52%.
On to `CCNc1ncc(C(=O)NC2CCc3ccccc3C2)cn1` (stereo unspecified), for which the cytotoxicity at 10 µM came to 82.6%.
For the compound `COc1cccc(OCC2CCCN(C(=O)CCn3ccnc3)C2)c1` (stereo unspecified), the cytotoxicity at 10 µM was -19.8%.
The same measure for `CCc1cc(N2CCN(c3ccc(Cl)cn3)CC2)n2nccc2n1`: 23.1%.
The same measure for `CC(C)c1ccc(CN2C(=O)C3(CCNCC3)Nc3ccccc32)cc1`: -9.81%; for `CC(=O)N1CCc2c(nc(N(C)C)nc2NC(C)Cc2cccs2)C1` (stereo unspecified): -42.9%; for `COc1cccc(CCC2CCCN(C(=O)c3cnccn3)C2)c1` (stereo unspecified): 13.7%.
Next, `CN(C)CCNc1ccc(-c2nc(-c3ccccc3F)no2)cn1`: 9.34%.
On to `Fc1cc(Oc2ccc(C(F)(F)F)cn2)cc(F)c1CN1CCCC1`, for which the cytotoxicity at 10 µM was 24%.
Next, `CC(C)[C@H](C)NC1CCN(c2ccc(-c3cscn3)cc2)CC1`: -50.8%.
Next, `O=C1N(CC2CC2)CCCC1(O)CN1CCc2[nH]ncc2C1` (stereo unspecified): -2.2%; `COCC1(Nc2nc(C)nc3c2cnn3C)CCCC1`: 37.4%.
Take `CC(C)c1cc(NC2CCCN(C(=O)c3cccs3)C2)ncn1` (stereo unspecified): the cytotoxicity at 10 µM was -7.55%.
Consider `Cc1nc(CN(C)C)cc(N2CCCC(COc3ccc(F)cc3)C2)n1` (stereo unspecified), for which the cytotoxicity at 10 µM is -7.4%.
Take `Cc1nonc1CN(C)c1nc(-c2cccnc2)nc2c1CCNC2`: the cytotoxicity at 10 µM stood at 4.05%.
With `Cc1nc(NCCc2noc(C3CCCO3)n2)c2sccc2n1` (stereo unspecified), the cytotoxicity at 10 µM turned out to be 53.6%.
Next, `COc1cc(N(C)Cc2cccc(-n3cccn3)c2)nc(N)n1`: 49.1%; `CCc1cc(N(C)Cc2cc[nH]n2)n2nc(C)c(C)c2n1`: 24%; `CCCN1CCC(NC(=O)c2csc(C)c2-c2ccccc2)CC1`: -133%.
Next, `CCNc1ccnc(N2Cc3cnn(Cc4ccc(F)cc4)c3C2)n1`: 10%; `O=C(c1cc(-c2cn[nH]c2)nc2cc(F)ccc12)N1CCS(=O)(=O)CC1`: 0.141%; `CCCn1cc(-c2ccnc(NC3CCc4ccccc43)n2)c(C)n1` (stereo unspecified): 10.1%.
Take `Cc1cc(C(=O)N2CCOC(c3ccc(Cl)c(Cl)c3)C2)[nH]n1` (stereo unspecified): the cytotoxicity at 10 µM was found to be 4.55%.
In the case of `Cc1ccccc1N1CCCN(c2ccncn2)CC1`, the cytotoxicity at 10 µM stood at 24.9%.
As to `Cc1c[nH]c(CN2CCOC(c3ccc(Cl)cc3)C2)c(C)c1=O` (stereo unspecified), the cytotoxicity at 10 µM worked out at 13.4%.
For `Cc1ccc(Cl)cc1C(=O)N1CCC2(CC1)c1ccccc1[C@@H](N)[C@@H]2O`, the cytotoxicity at 10 µM was -13.8%.
Consider `O=C1CC[C@H]2CN(Cc3ccc(Cl)s3)CC[C@H]2N1CCc1c[nH]cn1`, for which the cytotoxicity at 10 µM is 38.5%.
The same measure for `Cc1cc(C)c2nc(CN3CCCC(c4cc[nH]n4)C3)cc(O)c2c1` (stereo unspecified): -3.97%.
The same measure for `CCn1ccnc1CN1CCCC(CO)(Cc2cccc(Cl)c2)C1` (stereo unspecified): -0.0444%.
Take `CCS(=O)(=O)N1CCC(NC(=O)c2cc3ccccc3cc2O)CC1`: the cytotoxicity at 10 µM is -2.1%.
Next, `Cn1cc(NS(=O)(=O)c2ccc3c(c2)CCCC3)ccc1=O`: 40.7%; `COC(=O)c1ccc(N2CCN(C(=O)c3cccnc3)C(C)C2)cc1` (stereo unspecified): 4.54%; `Cc1cc(C)c(CNC(=O)N2CCCC2c2cc(C)on2)c(=O)[nH]1` (stereo unspecified): 1.1%.
The same measure for `O=C(NCC(=O)N1CCCc2ccccc21)c1c(O)cc(F)cc1F`: 28.6%.
The same measure for `CN(C)c1ccc(CN(CCCn2ccnc2)Cc2c[nH]cn2)cc1`: -1.34%; for `Cc1cccc(Nc2cc(C3CCCN(CC(N)=O)C3)ccn2)n1` (stereo unspecified): 12.3%; for `CC(C)NC(=O)N1CCN(CC2CC2)CC2(CC(=O)N(C)C2)C1` (stereo unspecified): -1.34%.
In the case of `c1cnc(N2CCC3(CCCN(Cc4ccncc4)C3)CC2)nc1`, the cytotoxicity at 10 µM is -91.6%.
On to `Cc1cnc(N2CCCC3(CCCN3CC(=O)N(C)C)C2)nc1` (stereo unspecified), for which the cytotoxicity at 10 µM is -0.634%.
Turning to `Cc1csc(CN2CC[C@H]3O[C@H](C(=O)Nc4cccnc4)CC[C@H]32)n1`, the cytotoxicity at 10 µM is -47.1%.
Next, `O=C(c1ccsc1)N1C[C@@H]2OCCN(CCN3CCCC3)[C@@H]2C1`: -73.7%; `Fc1cccc(CN2CCOC3(COCCN(CC4CC4)C3)C2)c1` (stereo unspecified): -111%; `c1ccc(OC2COC3(CCN(Cc4ccccn4)CC3)C2)cc1` (stereo unspecified): -69.2%.
Turning to `COCCN1CCO[C@H]2CN(C(=O)c3cccs3)C[C@H]21`, the cytotoxicity at 10 µM stood at 2.1%.
The same measure for `O=C1CC2(CCN(Cc3ccco3)C2)CN1c1ccc2c(c1)OCO2` (stereo unspecified): -75.9%; for `Cc1ccc(CN2Cc3nnn(C)c3C(COCc3ccccc3)C2)s1` (stereo unspecified): 1.58%.
Take `COc1cccc(-c2ncc(CN3C[C@H]4CC[C@@H](C3)N(C)C4=O)s2)c1`: the cytotoxicity at 10 µM was determined as 6.74%.

Values taken from ChEMBL document CHEMBL4513216, “Probing the Open Global Health Chemical Diversity Library for Multistage-Active Starting Points for Next-Generation Antimalarials” (ACS Infect Dis, 2020).
